In ChEMBL document CHEMBL1649147, “Antistaphylococcal activity of dihydrophthalazine antifolates, a family of novel antibacterial drugs” (2009):
Converted amounts (≈) assume the structure as drawn.

What was measured:
[1] = tested on: Staphylococcus epidermidis; assay: Antibacterial activity against coagulase-negative Staphylococcus epidermidis 051 assessed as change in MIC by agar dilution method after serial passages in the absence of antibiotic relative to control; format: functional
Summary of the method: (§1)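 After drug-selective serial passage, selected clones were passaged 10 times in antibiotic-free MHB. MICs were then redetermined, and the change is expressed as log2 dilution steps.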

[2] = tested on: Staphylococcus aureus; assay: Antibacterial activity against methicillin-susceptible, vancomycin-intermediate Staphylococcus aureus 505 by broth macrodilution method; format: functional
[3] = tested on: Staphylococcus epidermidis; assay: Antibacterial activity against methicillin-resistant coagulase-negative Staphylococcus epidermidis 197 after 50 passages by agar dilution method; format: functional
Summary of the method: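 Daily serial passage for up to 50 days at 35°C for 24 h in 1 ml MHB. Each transfer used 10 µl from the tube nearest the MIC (1–2 dilutions below) with the same turbidity as the drug-free control. MICs were measured by agar dilution, with changes given as log2 steps.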

[4] = tested on: Staphylococcus aureus; assay: Antibacterial activity against methicillin-resistant Staphylococcus aureus 507 by broth macrodilution method; format: functional
[5] = tested on: Staphylococcus aureus; assay: Antibacterial activity against Staphylococcus aureus ATCC 29213 assessed as change in MIC by agar odilution method after serial passages in presence of antibiotic relative to control; format: functional, ATCC29213
Summary of the method: (§2)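 Serial passage under drug. Inoculum was ~1 × 10^6 CFU/ml from overnight MHA growth, in 1 ml MHB at 35°C for 24 h. Drug ranged from 4 log2 steps above to 3 log2 steps below the MIC. […] MIC change is given as log2 steps.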

[6] = tested on: Staphylococcus aureus; assay: Antibacterial activity against methicillin-resistant and vancomycin-resistant Staphylococcus aureus VRS1 by agar dilution method; format: functional
Summary of the method: (§3)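 Agar dilution on Mueller-Hinton agar per CLSI guidelines. S. aureus ATCC 29213 and E. faecalis ATCC 29212 were run with each set, and test MICs were accepted only when the control strains fell within acceptable ranges.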

[7] = tested on: Staphylococcus epidermidis; assay: Antibacterial activity against coagulase-negative Staphylococcus epidermidis 051 assessed as change in MIC by agar dilution method after serial passages in presence of antibiotic relative to control; format: functional; summary of the method: as §2
[8] = tested on: Staphylococcus aureus; assay: Antibacterial activity against methicillin-resistant Staphylococcus aureus 145 by broth macrodilution method; format: functional
[9] = tested on: Staphylococcus epidermidis; assay: Antibacterial activity against coagulase-negative Staphylococcus epidermidis 051 after 10 passages in MBH without antibiotic by agar dilution method; format: functional; summary of the method: as §1
[10] = tested on: Staphylococcus epidermidis; assay: Antibacterial activity against coagulase-negative Staphylococcus epidermidis 225 by agar dilution method; format: functional
Summary of the method: (§4)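 MICs by agar dilution on Mueller-Hinton agar following CLSI guidelines. S. aureus ATCC 29213 and E. faecalis ATCC 29212 were run as quality controls with each set, and test-strain MICs were kept only if control MICs fell within acceptable ranges.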

[11] = tested on: Staphylococcus aureus; assay: Antibacterial activity against vancomycin-resistant Staphylococcus aureus VRS1 assessed as change in MIC by agar dilution method after serial passages in presence of antibiotic relative to control; format: functional
Summary of the method: (§5)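 Daily serial passage for up to 50 days at 35°C for 24 h in 1 ml MHB. […] Each transfer used 10 µl from the tube nearest the MIC (1–2 dilutions below) with the same turbidity as the drug-free control. […] MICs were measured by agar dilution, with changes given as log2 steps.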

[12] = tested on: Staphylococcus epidermidis; assay: Antibacterial activity against methicillin-resistant, vancomycin-intermediate coagulase-negative Staphylococcus epidermidis 225 by agar dilution method; format: functional; summary of the method: as §3
[13] = tested on: Staphylococcus epidermidis; assay: Antibacterial activity against coagulase-negative Staphylococcus epidermidis 057 assessed as change in MIC by agar dilution method after serial passages in the absence of antibiotic relative to control; format: functional; summary of the method: as §1
[14] = tested on: Staphylococcus epidermidis; assay: Antibacterial activity against methicillin-resistant coagulase-negative Staphylococcus epidermidis 197 by broth macrodilution method; format: functional
[15] = tested on: Staphylococcus aureus; assay: Antibacterial activity against methicillin-susceptible Staphylococcus aureus ATCC 29213 after 50 passages by agar dilution method; format: functional; conditions: ATCC29213; summary of the method: as §5
[16] = tested on: Staphylococcus epidermidis; assay: Antibacterial activity against coagulase-negative Staphylococcus epidermidis 225 after 10 passages in MBH without antibiotic by agar dilution method; format: functional; summary of the method: as §1
[17] = tested on: Staphylococcus aureus; assay: Antibacterial activity against methicillin-resistant Staphylococcus aureus by agar dilution method; format: functional; summary of the method: as §3
[18] = tested on: Staphylococcus aureus; assay: Antibacterial activity against methicillin-susceptible Staphylococcus aureus 505 by broth macrodilution method; format: functional
[19] = tested on: Staphylococcus aureus; assay: Antibacterial activity against Tmp-susceptible coagulase-negative Staphylococcus aureus by agar dilution method; format: functional; summary of the method: as §4
[20] = tested on: Staphylococcus epidermidis; assay: Antibacterial activity against methicillin-susceptible coagulase-negative Staphylococcus epidermidis 057 by broth macrodilution method; format: functional
[21] = tested on: Staphylococcus epidermidis; assay: Antibacterial activity against coagulase-negative Staphylococcus epidermidis 057 after 10 passages in MBH without antibiotic by agar dilution method; format: functional; summary of the method: as §1
[22] = tested on: Staphylococcus epidermidis; assay: Antibacterial activity against coagulase-negative Staphylococcus epidermidis 057 assessed as change in MIC by agar dilution method after serial passages in presence of antibiotic relative to control; format: functional; summary of the method: as §2
[23] = tested on: Staphylococcus epidermidis; assay: Antibacterial activity against coagulase-negative Staphylococcus epidermidis 345 assessed as change in MIC by agar dilution method after serial passages in the absence of antibiotic relative to control; format: functional; summary of the method: as §1
[24] = tested on: Staphylococcus epidermidis; assay: Antibacterial activity against coagulase-negative Staphylococcus epidermidis 225 assessed as change in MIC by agar dilution method after serial passages in presence of antibiotic relative to control; format: functional; summary of the method: as §2
[25] = tested on: Staphylococcus epidermidis; assay: Antibacterial activity against coagulase-negative Staphylococcus epidermidis 057 by agar dilution method; format: functional
Summary of the method: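 Agar dilution MIC determined on Mueller-Hinton agar following CLSI guidelines. S. aureus ATCC 29213 and Enterococcus faecalis ATCC 29212 were run as quality controls with each set, and test MICs were accepted only when the control MICs fell within acceptable ranges. Test organism was a coagulase-negative S. epidermidis strain.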

[26] = tested on: Staphylococcus epidermidis; assay: Antibacterial activity against methicillin-resistant, Linezolid non-susceptible coagulase-negative Staphylococcus epidermidis 345 by agar dilution method; format: functional
[27] = tested on: Staphylococcus aureus; assay: Antibacterial activity against vancomycin-resistant Staphylococcus aureus VRS1 assessed as change in MIC by agar dilution method after serial passages in the absence of antibiotic relative to control; format: functional
Summary of the method: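 Clones from the end of drug passage were transferred 10 times in MHB without antibiotic, then retested by agar dilution. MIC change is expressed as log2 dilution steps.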

[28] = tested on: Staphylococcus aureus; assay: Antibacterial activity against methicillin-susceptible Staphylococcus aureus by agar dilution method; format: functional; summary of the method: as §3
[29] = tested on: Staphylococcus aureus; assay: Antibacterial activity against Staphylococcus aureus 145 after 10 passages in MHB without antibiotic by agar dilution method; format: functional; summary of the method: as §1
[30] = tested on: coagulase-negative staphylococci; assay: Antibacterial activity against methicillin-susceptible coagulase-negative staphylococci by agar dilution method
[31] = tested on: Staphylococcus aureus; assay: Antibacterial activity against Staphylococcus aureus 145
[32] = tested on: Staphylococcus epidermidis; assay: Antibacterial activity against coagulase-negative Staphylococcus epidermidis 197 assessed as change in MIC by agar dilution method after serial passages in presence of antibiotic relative to control; format: functional; summary of the method: as §2
[33] = tested on: Staphylococcus epidermidis; assay: Antibacterial activity against coagulase-negative Staphylococcus epidermidis 225 assessed as change in MIC by agar dilution method after serial passages in the absence of antibiotic relative to control; format: functional; summary of the method: as §1
[34] = tested on: Staphylococcus aureus; assay: Antibacterial activity against Staphylococcus aureus 145 assessed as change in MIC by agar dilution method after serial passages in presence of antibiotic relative to control; format: functional; summary of the method: as §2
[35] = tested on: Staphylococcus aureus; assay: Antibacterial activity against methicillin-resistant Staphylococcus aureus ATCC 43300 after 50 passages by agar dilution method; format: functional; conditions: ATCC43300; summary of the method: as §2
[36] = tested on: Staphylococcus epidermidis; assay: Antibacterial activity against methicillin-susceptible coagulase-negative Staphylococcus epidermidis 051 by broth macrodilution method; format: functional

COc1ncc(C2c3ccccc3C=NN2C(=O)/C=C/c2cc(Cc3cnc(N)nc3N)cc(OC)c2OC)cn1 (stereo not drawn)
fold change (FC) [1]: -2
MIC [2]: 0.016 µg/mL (≈ 0.029 µM)
MIC [3]: 1 µg/mL (≈ 1.81 µM)
MIC [4]: 0.06 µg/mL (≈ 0.109 µM)
fold change (FC) [5]: 8
MIC [6]: 0.5 µg/mL (≈ 0.905 µM)
fold change (FC) [7]: 8
MIC [8]: 0.25 µg/mL (≈ 0.452 µM)
MIC [9]: 16 µg/mL (≈ 29 µM)
MIC [10]: 0.25 µg/mL (≈ 0.452 µM)
fold change (FC) [11]: 9
MIC [12]: 0.25 µg/mL (≈ 0.452 µM)
fold change (FC) [13]: 0
MIC [14]: 0.008 µg/mL (≈ 0.0145 µM)
MIC [15]: 8 µg/mL (≈ 14.5 µM)
MIC [16]: 8 µg/mL (≈ 14.5 µM)
MIC50 [17]: 0.03 µg/mL (≈ 0.0543 µM)
MIC90 [17]: 0.25 µg/mL (≈ 0.452 µM)
MIC [18]: 0.03 µg/mL (≈ 0.0543 µM)
MIC [19]: ≤ 0.008 µg/mL
MIC [20]: 8 µg/mL (≈ 14.5 µM)
MIC [21]: 128 µg/mL (≈ 232 µM)
fold change (FC) [22]: 4
fold change (FC) [23]: -3
fold change (FC) [24]: 9
MIC [25]: 8 µg/mL (≈ 14.5 µM)
MIC [26]: 0.125 µg/mL (≈ 0.226 µM)
fold change (FC) [27]: -1
MIC50 [28]: 0.03 µg/mL (≈ 0.0543 µM)
MIC90 [28]: 0.25 µg/mL (≈ 0.452 µM)
MIC [29]: 16 µg/mL (≈ 29 µM)
MIC90 [30]: 0.06 µg/mL (≈ 0.109 µM)
MIC [31]: 0.5 µg/mL (≈ 0.905 µM)
fold change (FC) [32]: 5
fold change (FC) [33]: -4
fold change (FC) [34]: 9
MIC [35]: 4 µg/mL (≈ 7.24 µM)
MIC [36]: 0.125 µg/mL (≈ 0.226 µM)
